Test results published in ChEMBL document CHEMBL4689842, “EUbOPEN Chemogenomics Library wave 1” (2021).

Tested on: Fibroblast
Assay: Multiplex assay against human fibroblast
Type: toxicity, cell-based
Outline: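 Per cents of healthy-nucleus cells form the tubulin, mitochondrial-mass and membrane-permeability phenotype values. Live cells were stained at seeding with Hoechst33342, BioTracker Green Microtubule Cytoskeleton Dye, MitoTracker Red and Annexin V Alexa Fluor 680. After compound addition they were imaged on a CQ1 microscope at 37°C and 5% CO2, and CellPathfinder machine-learning gating split them into Hoechst high-intensity objects or normal cells, normal cells into healthy, pyknosed or fragmented nuclei, and pyknosed cells into mitotic or apoptotic.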

[1] = 12 h, 1 µM, compound concentration 1 uM, replicate 1
[2] = 12 h, 1 µM, compound concentration 1 uM, replicate 2
[3] = 12 h, 10 µM, compound concentration 10 uM, replicate 1
[4] = 12 h, 10 µM, compound concentration 10 uM, replicate 2
[5] = 24 h, 1 µM, compound concentration 1 uM, replicate 1
[6] = 24 h, 1 µM, compound concentration 1 uM, replicate 2
[7] = 24 h, 10 µM, compound concentration 10 uM, replicate 1
[8] = 24 h, 10 µM, compound concentration 10 uM, replicate 2

## Cn1nc(C(F)(F)F)cc1-c1cnc(N2CCc3cc(S(=O)(=O)Nc4c(F)cc(Cl)cc4F)cc(N4CCCC4=O)c32)nc1 [TP-020]
[1]
  Population Apoptotic (%): 69%
  Population Fragmented Nuclei (%): 20%
  Population Healthy Nuclei (%): 59%
  Population Hoechst High Intensity Objects (%): 13%
  Population Membrane Permeable-Phenotype (%): 35%
  Population Mitochondria Different-Phenotype (%): 4%
  Population Mitotic Cells (%): 30%
  Population Normal (%): 86%
  Population Pyknosed Nuclei (%): 20%
  Population Tubulin-Different-Phenotype (%): 58%
  Total Cell Count: 241
[2]
  Population Apoptotic (%): 42%
  Population Fragmented Nuclei (%): 56%
  Population Healthy Nuclei (%): 26%
  Population Hoechst High Intensity Objects (%): 34%
  Population Membrane Permeable-Phenotype (%): 45%
  Population Mitochondria Different-Phenotype (%): 18%
  Population Mitotic Cells (%): 57%
  Population Normal (%): 65%
  Population Pyknosed Nuclei (%): 17%
  Population Tubulin-Different-Phenotype (%): 72%
  Total Cell Count: 63
[3]
  Population Apoptotic (%): 65%
  Population Fragmented Nuclei (%): 30%
  Population Healthy Nuclei (%): 57%
  Population Hoechst High Intensity Objects (%): 7%
  Population Membrane Permeable-Phenotype (%): 13%
  Population Mitochondria Different-Phenotype (%): 1%
  Population Mitotic Cells (%): 35%
  Population Normal (%): 92%
  Population Pyknosed Nuclei (%): 11%
  Population Tubulin-Different-Phenotype (%): 3%
  Total Cell Count: 192
[4]
  Population Apoptotic (%): 33%
  Population Fragmented Nuclei (%): 62%
  Population Healthy Nuclei (%): 28%
  Population Hoechst High Intensity Objects (%): 41%
  Population Membrane Permeable-Phenotype (%): 10%
  Population Mitochondria Different-Phenotype (%): 0%
  Population Mitotic Cells (%): 66%
  Population Normal (%): 58%
  Population Pyknosed Nuclei (%): 8%
  Population Tubulin-Different-Phenotype (%): 10%
  Total Cell Count: 60
[5]
  Population Apoptotic (%): 51%
  Population Fragmented Nuclei (%): 19%
  Population Healthy Nuclei (%): 57%
  Population Hoechst High Intensity Objects (%): 9%
  Population Membrane Permeable-Phenotype (%): 25%
  Population Mitochondria Different-Phenotype (%): 4%
  Population Mitotic Cells (%): 48%
  Population Normal (%): 90%
  Population Pyknosed Nuclei (%): 23%
  Population Tubulin-Different-Phenotype (%): 55%
  Total Cell Count: 246
[6]
  Population Apoptotic (%): 57%
  Population Fragmented Nuclei (%): 57%
  Population Healthy Nuclei (%): 26%
  Population Hoechst High Intensity Objects (%): 36%
  Population Membrane Permeable-Phenotype (%): 18%
  Population Mitochondria Different-Phenotype (%): 27%
  Population Mitotic Cells (%): 42%
  Population Normal (%): 63%
  Population Pyknosed Nuclei (%): 16%
  Population Tubulin-Different-Phenotype (%): 27%
  Total Cell Count: 66
[7]
  Population Apoptotic (%): 42%
  Population Fragmented Nuclei (%): 22%
  Population Healthy Nuclei (%): 66%
  Population Hoechst High Intensity Objects (%): 10%
  Population Membrane Permeable-Phenotype (%): 7%
  Population Mitochondria Different-Phenotype (%): 1%
  Population Mitotic Cells (%): 57%
  Population Normal (%): 89%
  Population Tubulin-Different-Phenotype (%): 2%
  Total Cell Count: 188
[8]
  Population Apoptotic (%): 50%
  Population Fragmented Nuclei (%): 52%
  Population Healthy Nuclei (%): 35%
  Population Hoechst High Intensity Objects (%): 38%
  Population Membrane Permeable-Phenotype (%): 8%
  Population Mitochondria Different-Phenotype (%): 0%
  Population Mitotic Cells (%): 50%
  Population Normal (%): 61%
  Population Pyknosed Nuclei (%): 11%
  Population Tubulin-Different-Phenotype (%): 25%
  Total Cell Count: 55
